One block for each compound: values may come before it. The source made the active and inactive calls. No cut-off for these calls is given here.
Assays:
[1] = target: Protein cereblon/Androgen receptor (Homo sapiens, UniProt P10275+Q96SW2); experiment: Protac activity at CRBN/AR in human VCaP cells assessed as AR degradation after 24 hrs by Western blot analysis; type: cell-based
[2] = Oral bioavailability in SCID mouse at 3 mg/kg by LC-MS/MS analysis; type: ADME, organism-based; conditions: in vivo
VCaP [3] = experiment: Growth inhibition of human VCaP cells assessed as cell viability by WST-8 assay; type: functional, cell-based
LNCaP = experiment: Growth inhibition of human LNCaP cells carrying AR T878A mutant assessed as cell viability by WST-8 assay; type: functional, cell-based
VCaP [4] = experiment: Antitumor activity against human VCaP cells xenografted in CB17:SCID mouse assessed as reduction in AR protein level in tumor at 20 mg/kg, po measured for 6 to 24 hrs by Western blot analysis; type: functional, organism-based; conditions: time 6-24 hrs
Outline: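 VCaP xenografts in male CB17 SCID mice grown to about 200 mm3; single oral gavage dose of 20 mg/kg in 100% PEG200; tumors collected at 6 and 24 h, RIPA lysates blotted for AR with GAPDH as loading control, band intensity normalised to loading control.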

[5] = Drug distribution in plasma of CB17:SCID mouse xenografted with human VCaP cells at 20 mg/kg, po measured at 6 hrs by LCMS analysis; type: ADME, organism-based
Outline: (§1)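 Tumor-bearing male CB17 SCID mice (VCaP xenografts) given one 20 mg/kg oral dose in 100% PEG200, three mice per time point; plasma, tumor, liver, kidney, prostate and heart taken at 1, 6 and 24 h; tissues homogenised in water/acetonitrile, protein precipitated with cold acetonitrile, drug quantified by LC–MS/MS; ratios are tissue over plasma level.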

[6] = Drug distribution in plasma of CB17:SCID mouse xenografted with human VCaP cells at 20 mg/kg, po measured at 24 hrs by LCMS analysis; type: ADME, organism-based; outline: as §1
[7] = Drug distribution in prostate gland of CB17:SCID mouse xenografted with human VCaP cells at 20 mg/kg, po measured at 6 hrs by LCMS analysis; type: ADME, organism-based; conditions: read-out: Drug uptake; outline: as §1
[8] = Drug distribution in prostate gland of CB17:SCID mouse xenografted with human VCaP cells at 20 mg/kg, po measured at 24 hrs by LCMS analysis; type: ADME, organism-based; conditions: read-out: Drug uptake; outline: as §1
[9] = Drug distribution in tumor of CB17:SCID mouse xenografted with human VCaP cells at 20 mg/kg, po measured at 6 hrs by LCMS analysis; type: ADME, organism-based, Neoplasm; conditions: read-out: Drug uptake; outline: as §1
[10] = Drug distribution in tumor of CB17:SCID mouse xenografted with human VCaP cells at 20 mg/kg, po measured at 24 hrs by LCMS analysis; type: ADME, organism-based, Neoplasm; conditions: read-out: Drug uptake; outline: as §1
[11] = target: Protein cereblon/Androgen receptor (Homo sapiens, UniProt P10275+Q96SW2, T878A); conditions: lncap
Chain of Protein cereblon/Androgen receptor (Homo sapiens, UniProt P10275+Q96SW2, T878A) (P10275 whole entry T878A, stated change not applied): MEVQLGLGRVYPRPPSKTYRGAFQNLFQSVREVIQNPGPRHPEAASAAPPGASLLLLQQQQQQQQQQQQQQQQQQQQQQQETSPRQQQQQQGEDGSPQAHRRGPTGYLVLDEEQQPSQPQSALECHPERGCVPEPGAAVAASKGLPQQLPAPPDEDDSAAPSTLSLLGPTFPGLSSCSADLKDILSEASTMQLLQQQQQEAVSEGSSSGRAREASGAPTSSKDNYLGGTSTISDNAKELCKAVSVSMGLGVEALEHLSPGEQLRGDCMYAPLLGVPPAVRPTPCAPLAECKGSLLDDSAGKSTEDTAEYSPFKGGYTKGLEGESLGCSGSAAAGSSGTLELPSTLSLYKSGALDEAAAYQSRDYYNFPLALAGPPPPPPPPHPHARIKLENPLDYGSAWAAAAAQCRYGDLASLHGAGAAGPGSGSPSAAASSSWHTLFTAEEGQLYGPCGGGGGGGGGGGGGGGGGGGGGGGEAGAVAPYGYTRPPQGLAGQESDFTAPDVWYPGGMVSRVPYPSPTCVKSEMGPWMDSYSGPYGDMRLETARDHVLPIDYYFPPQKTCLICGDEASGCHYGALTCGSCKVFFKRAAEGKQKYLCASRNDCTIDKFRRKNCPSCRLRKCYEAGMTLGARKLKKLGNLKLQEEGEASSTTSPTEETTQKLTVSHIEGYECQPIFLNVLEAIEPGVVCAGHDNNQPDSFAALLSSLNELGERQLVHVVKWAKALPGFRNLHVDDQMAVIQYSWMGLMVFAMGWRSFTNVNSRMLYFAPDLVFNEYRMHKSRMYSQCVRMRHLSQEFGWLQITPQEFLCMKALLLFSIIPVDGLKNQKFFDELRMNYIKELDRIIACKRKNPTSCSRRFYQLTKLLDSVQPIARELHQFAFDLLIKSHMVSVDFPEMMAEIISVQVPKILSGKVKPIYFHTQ
Chain of Protein cereblon/Androgen receptor (Homo sapiens, UniProt P10275+Q96SW2, T878A) (Q96SW2 whole entry, stated change not applied): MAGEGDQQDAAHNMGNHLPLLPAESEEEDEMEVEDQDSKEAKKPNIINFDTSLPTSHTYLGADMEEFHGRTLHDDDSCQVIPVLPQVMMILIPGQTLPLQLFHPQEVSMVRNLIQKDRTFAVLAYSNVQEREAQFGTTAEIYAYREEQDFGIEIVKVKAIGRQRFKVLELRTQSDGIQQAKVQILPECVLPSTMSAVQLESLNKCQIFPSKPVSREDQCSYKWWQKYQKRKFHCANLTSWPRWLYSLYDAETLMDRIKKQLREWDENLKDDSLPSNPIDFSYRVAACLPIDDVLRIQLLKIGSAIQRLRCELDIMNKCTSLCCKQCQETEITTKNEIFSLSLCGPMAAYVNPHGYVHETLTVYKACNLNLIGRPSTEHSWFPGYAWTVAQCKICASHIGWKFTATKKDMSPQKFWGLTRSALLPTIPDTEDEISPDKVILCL

Chain of Protein cereblon/Androgen receptor (Homo sapiens, UniProt P10275+Q96SW2) (P10275 whole entry): as the sequence (P10275 whole entry T878A, stated change not applied) above, with A878T counted along it
Chain of Protein cereblon/Androgen receptor (Homo sapiens, UniProt P10275+Q96SW2) (Q96SW2 whole entry): as the sequence (Q96SW2 whole entry, stated change not applied) above

SMILES: CN(c1ccc(C#N)c(Cl)c1)[C@H]1CC[C@H](NC(=O)c2ccc(N3CC(N4CCN(c5ccc6c(c5)C(=O)N(C5CCC(=O)NC5=O)C6=O)CC4)C3)cc2)CC1 (stereo not given in full)
F [2]: 67%
IC50 (VCaP [3]): 5.1 nM
IC50 (LNCaP): 21.7 nM
inhibition (VCaP [4]): Active
concentration at 6 h [5]: 181 ng/mL
concentration at 24 h [6]: 106 ng/mL
concentration at 6 h [7]: 108 ng/g
concentration at 24 h [8]: 123 ng/g
concentration at 6 h [9]: 129 ng/g
concentration at 24 h [10]: 116 ng/g
DC50 [11]: 1.3 nM

SMILES: CN(c1ccc(C#N)c(Cl)c1)[C@H]1CC[C@H](NC(=O)c2ccc(N3CC(CN4CCN(c5ccc6c(c5)C(=O)N(C5CCC(=O)NC5=O)C6=O)CC4)C3)cc2)CC1 (stereo not given in full)
F [2]: 34%
IC50 (VCaP [3]): 4.3 nM
IC50 (LNCaP): 11.6 nM
DC50 [11]: 1.9 nM

SMILES: CN(c1ccc(C#N)c(Cl)c1)[C@H]1CC[C@H](NC(=O)c2ccc(N3CCC(N4CCN(c5ccc6c(c5)C(=O)N(C5CCC(=O)NC5=O)C6=O)CC4)CC3)cc2)CC1 (stereo not given in full)
F [2]: 44%
concentration at 6 h [5]: 208 ng/mL
concentration at 24 h [6]: 65 ng/mL
concentration at 6 h [7]: 67 ng/g
concentration at 24 h [8]: 4 ng/g
concentration at 6 h [9]: 306 ng/g
concentration at 24 h [10]: 137 ng/g

SMILES: N#Cc1ccc(O[C@H]2CC[C@H](NC(=O)c3ccc(NCCCCCCCCNc4ccc5c(c4)C(=O)N(C4CCC(=O)NC4=O)C5=O)cc3)CC2)cc1Cl (stereo not given in full)
DC50 [1]: 1.5 nM

SMILES: N#Cc1ccc(O[C@H]2CC[C@H](NC(=O)c3ccc(NCCCCCCNc4ccc5c(c4)C(=O)N(C4CCC(=O)NC4=O)C5=O)cc3)CC2)cc1Cl (stereo not given in full)
DC50 [1]: 0.6 nM

SMILES: CC(O)(CS(=O)(=O)c1ccc(N2CCN(C3CCN(c4ccc5c(c4)C(=O)N(C4CCC(=O)NC4=O)C5=O)CC3)CC2)cc1)C(=O)Nc1ccc(C#N)c(C(F)(F)F)c1 (stereo not given)
IC50 (VCaP [3]): > 1000 nM

The next lines start with the values.

DC50 [1]: 2.7 nM
SMILES: N#Cc1ccc(O[C@H]2CC[C@H](NC(=O)c3ccc(N4CCN(CCCNc5ccc6c(c5)C(=O)N(C5CCC(=O)NC5=O)C6=O)CC4)cc3)CC2)cc1Cl (stereo not given in full)

IC50 (VCaP [3]): > 1000 nM
SMILES: N#Cc1ccc(OC2CCN(C(=O)c3ccc(N4CCC(N5CCN(c6ccc7c(c6)C(=O)N(C6CCC(=O)NC6=O)C7=O)CC5)CC4)cc3)CC2)cc1Cl (stereo not given)

IC50 (VCaP [3]): > 1000 nM
SMILES: N#Cc1ccc(O[C@@H]2CCCN(C(=O)c3ccc(N4CCC(N5CCN(c6ccc7c(c6)C(=O)N(C6CCC(=O)NC6=O)C7=O)CC5)CC4)cc3)CC2)cc1Cl (stereo not given in full)

IC50 (VCaP [3]): 2.7 nM
SMILES: N#Cc1ccc(O[C@H]2CC[C@H](NC(=O)c3ccc(N4CCN(CC5CCN(c6ccc7c(c6)C(=O)N(C6CCC(=O)NC6=O)C7=O)CC5)CC4)cc3)CC2)cc1Cl (stereo not given in full)

DC50 [1]: 0.3 nM
IC50 (VCaP [3]): 6.7 nM
SMILES: N#Cc1ccc(O[C@H]2CC[C@H](NC(=O)c3ccc(N4CCN(CC5CN(c6ccc7c(c6)C(=O)N(C6CCC(=O)NC6=O)C7=O)C5)CC4)cc3)CC2)cc1Cl (stereo not given in full)

DC50 [1]: 0.2 nM
SMILES: N#Cc1ccc(O[C@H]2CC[C@H](NC(=O)c3ccc(NCCCCCNc4ccc5c(c4)C(=O)N(C4CCC(=O)NC4=O)C5=O)cc3)CC2)cc1Cl (stereo not given in full)

IC50 (VCaP [3]): > 1000 nM
SMILES: N#Cc1ccc(O[C@H]2CC[C@H](NC(=O)c3ccc(N4CCC(N5CCN(c6ccc7c(c6)C(=O)N(C6CCC(=O)NC6=O)C7=O)CC5)CC4)cc3)C2)cc1Cl (stereo not given in full)

DC50 [1]: 0.8 nM
SMILES: N#Cc1ccc(O[C@H]2CC[C@H](NC(=O)c3ccc(N4CCN(CCNc5ccc6c(c5)C(=O)N(C5CCC(=O)NC5=O)C6=O)CC4)cc3)CC2)cc1Cl (stereo not given in full)

DC50 [1]: 1.1 nM
SMILES: N#Cc1ccc(O[C@H]2CC[C@H](NC(=O)c3ccc(NCCCCNc4ccc5c(c4)C(=O)N(C4CCC(=O)NC4=O)C5=O)cc3)CC2)cc1Cl (stereo not given in full)

Source: ChEMBL document CHEMBL4842372, “Discovery of ARD-2585 as an Exceptionally Potent and Orally Active PROTAC Degrader of Androgen Receptor for the Treatment of Advanced Prostate Cancer” (J Med Chem, 2021)
